Results on seven compounds are retold here after ChEMBL document CHEMBL4190221, “Inhibition of Proliferation of Vascular Smooth Muscle Cells by Cucurbitanes from Momordica charantia” (J Nat Prod, 2017).

Series [1] has as its system VSMC. The series is described as follows: Cytotoxicity against Sprague-Dawley rat VSMC assessed as decrease in cell viability at 5 to 10 uM after 24 hrs by MTT assay. Format: cell-based. A digest of the protocol: (§1)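 Primary aortic smooth muscle cells from Sprague-Dawley rats, passages 7–10, grown in DMEM/10% FBS at 37 °C and seeded at 3.0 × 10^4 cells/mL. Cells were serum-starved 24 h, then exposed to compound for 24 h alongside a 0.1% DMSO control and a digitonin 100 μg/mL cytotoxicity control. MTT 5 mg/mL was added for 2 h, formazan taken up in DMSO, and OD read at 565 nm. Four independent experiments, each in triplicate.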
(In general: Formazan colour is commonly taken as a measure of viable cells.)

For series [2], the system named is VSMC. Put plainly: Inhibition of PDGF-induced Sprague-Dawley rat VSMC proliferation at 5 to 10 uM pretreated for 2 hrs followed by PDGF stimulation measured after 24 hrs by MTT assay. It is filed as functional, cell-based. The procedure, abridged: (§2)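 Rat aortic VSMCs (Sprague-Dawley, passages 7–10) were seeded at 3.0 × 10^4 cells/mL, grown 24 h in DMEM/10% FBS, then serum-starved 24 h. Compound was added 2 h before PDGF 25 ng/mL, followed by 24 h more incubation. Paclitaxel 1 μM served as positive control. MTT read-out at 565 nm. Four independent experiments in triplicate, compared against PDGF-stimulated cells.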

For series [3], the system named is VSMC. The series is described as follows: Inhibition of PDGF-induced Sprague-Dawley rat VSMC proliferation at 10 uM pretreated for 2 hrs followed by PDGF stimulation measured after 24 hrs by MTT assay relative to control. Format: functional. The procedure, abridged:
as §2

In series [4] the test system is VSMC. The series is described as follows: Cytotoxicity against Sprague-Dawley rat VSMC assessed as decrease in cell viability at 0.5 to 1 uM after 24 hrs by MTT assay. It is filed as cell-based. A digest of the protocol: as §1
Series [5] has as its system VSMC. The series is described as follows: Cytotoxicity against Sprague-Dawley rat VSMC assessed as decrease in cell viability at >5 uM after 24 hrs by MTT assay. It is filed as cell-based. A digest of the protocol:
as §1

Calls of active or inactive are those of the source. The calls are words filed in the database; no cut-off is given here.

Take `CO[C@H]1O[C@]23C=C[C@@H]4[C@@]1(CC[C@]1(C)[C@@H]([C@H](C)C/C=C/C(C)(C)OC)CC[C@@]41C)[C@@H]2CC[C@H](OC(=O)C(=O)O)C3(C)C`: the Activity entry with VSMC [1] is listed as “Non-Toxic”.

For orientation: inhibition means the drop in the measured response relative to a control, in per cent. As to `COC(C)(C)/C=C/C[C@@H](C)[C@H]1CC[C@@]2(C)[C@@H]3[C@@H](O)C=C4[C@@H](CC[C@H](OC(=O)CC(=O)O)C4(C)C)[C@]3(C=O)CC[C@]12C`, in the series on VSMC [2], the inhibition result was “Active”. The Activity entry with VSMC [1] was “Non-Toxic”.

For `CO[C@H](C=C(C)C)C[C@@H](C)[C@H]1CC[C@@]2(C)[C@@H]3[C@@H](OC)C=C4[C@@H](CC[C@H](OC(=O)CC(=O)O)C4(C)C)[C@]3(C=O)CC[C@]12C`, the inhibition at 10 µM in the series on VSMC [3] came to 67.9%. In the series with VSMC [1], the Activity result is “Non-Toxic”.

On to `C[C@H](C/C=C/C(C)(C)O)[C@H]1CC[C@@]2(C)[C@@H]3C=C[C@@]45OC(=O)[C@]3(CC[C@]12C)[C@@H]4CC[C@H](O[C@@H]1O[C@H](CO)[C@@H](O)[C@@H](O)[C@H]1O)C5(C)C`, for which, in the series on VSMC [2], the inhibition entry was “Active”. The Activity result in the series on VSMC [1] is reported as “Non-Toxic”.

As for `COC(C)(C)/C=C/C[C@@H](C)[C@H]1CC[C@@]2(C)[C@@H]3C=C[C@@]45OC(=O)[C@]3(CC[C@]12C)[C@@H]4CC[C@H](OC(=O)CC(=O)O)C5(C)C`, the values for the Activity result with VSMC [4] and in the series on VSMC [5] were “Non-Toxic” and “Toxic”, respectively.

With `CO[C@H]1O[C@]23C=C[C@@H]4[C@@]1(CC[C@]1(C)[C@@H]([C@H](C)C/C=C/C(C)(C)OC)CC[C@@]41C)[C@@H]2CC[C@H](OC(=O)CC(=O)O)C3(C)C`, the inhibition at 10 µM in the series with VSMC [3] was 72.4%. The Activity entry with VSMC [1] is “Non-Toxic”.

Turning to `C[C@H](C/C=C/C(C)(C)O)[C@H]1CC[C@@]2(C)[C@@H]3[C@@H](O)C=C4[C@@H](CC[C@H](OC(=O)CC(=O)O)C4(C)C)[C@]3(C=O)CC[C@]12C`, in the series on VSMC [2], the inhibition result is “Active”. Also, the Activity result in the series on VSMC [1] was “Non-Toxic”.
